From paper PMC4073661 (Journal of Natural Products, 2014)
Converted amounts (≈) assume the structure as drawn. “Also recorded” adds a separate entry of the source.

Legend:
[1] = system: P-388 murine lymphocytic leukemia cells; conditions: cited from earlier work
KB cells = conditions: cited from earlier work
topo IIα = topo IIα (Homo sapiens, UniProt P11388); assay: Topoisomerase II assay; type: biochemical; conditions: 100 μM
[2] = system: HT-29 cells implanted in immunodeficient NCr nu/nu mice; assay: In vivo hollow fiber assay
Procedure, shortened: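 Eight- to nine-week-old mice carrying HT-29 cells in hollow fibers received ip doses once daily on days 3–6 after implantation. Vehicle was diluted with water to 13% DMSO and 25% Cremophor; paclitaxel 5 mg/kg was the positive control. Body weight was recorded daily. Fibers were retrieved on day 7 for modified MTT. Net growth (day 7 − day 0 absorbance) was expressed relative to vehicle; n = 6 control, 3 per treatment.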

[3] = system: CCD-112CoN normal human colon cells; assay: Cytotoxicity against CCD-112CoN cells; type: cell-based
Procedure, shortened: (§1)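 Cell growth-inhibition screen with paclitaxel as positive control. Each measurement was run in triplicate, and each value is representative of two independent experiments. IC50 was calculated by nonlinear regression.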

caspase-3 = assay: Caspase-3 activation by Western blot; type: cell-based, human; conditions: 24 h incubation; 1, 5 and 10 μM; cleaved caspase-3 Western blot
[4] = system: HT-29 human colon cancer cells; assay: Cytotoxicity against HT-29 cells; type: cell-based
Procedure, shortened: as §1

[5] = system: SKW-3 chronic lymphoid leukemia cells; conditions: cited from earlier work
[6] = system: KB human epidermoid carcinoma; conditions: read-out: IC50, KB cell growth; cited from earlier work
[7] = system: MCF-7S human breast carcinoma; conditions: read-out: IC50, MCF-7S cell growth; cited from earlier work
[8] = system: several human cancer cell lines; conditions: cited from earlier work
[9] = system: a broad spectrum of normal and tumor cell lines; conditions: cited from earlier work
topoisomerase = conditions: cited from earlier work
[10] = system: HT-29 human colon cancer cell; conditions: 8-day treatment; cited from earlier work
[11] = cited from earlier work

Sequence of topo IIα (P11388 whole entry): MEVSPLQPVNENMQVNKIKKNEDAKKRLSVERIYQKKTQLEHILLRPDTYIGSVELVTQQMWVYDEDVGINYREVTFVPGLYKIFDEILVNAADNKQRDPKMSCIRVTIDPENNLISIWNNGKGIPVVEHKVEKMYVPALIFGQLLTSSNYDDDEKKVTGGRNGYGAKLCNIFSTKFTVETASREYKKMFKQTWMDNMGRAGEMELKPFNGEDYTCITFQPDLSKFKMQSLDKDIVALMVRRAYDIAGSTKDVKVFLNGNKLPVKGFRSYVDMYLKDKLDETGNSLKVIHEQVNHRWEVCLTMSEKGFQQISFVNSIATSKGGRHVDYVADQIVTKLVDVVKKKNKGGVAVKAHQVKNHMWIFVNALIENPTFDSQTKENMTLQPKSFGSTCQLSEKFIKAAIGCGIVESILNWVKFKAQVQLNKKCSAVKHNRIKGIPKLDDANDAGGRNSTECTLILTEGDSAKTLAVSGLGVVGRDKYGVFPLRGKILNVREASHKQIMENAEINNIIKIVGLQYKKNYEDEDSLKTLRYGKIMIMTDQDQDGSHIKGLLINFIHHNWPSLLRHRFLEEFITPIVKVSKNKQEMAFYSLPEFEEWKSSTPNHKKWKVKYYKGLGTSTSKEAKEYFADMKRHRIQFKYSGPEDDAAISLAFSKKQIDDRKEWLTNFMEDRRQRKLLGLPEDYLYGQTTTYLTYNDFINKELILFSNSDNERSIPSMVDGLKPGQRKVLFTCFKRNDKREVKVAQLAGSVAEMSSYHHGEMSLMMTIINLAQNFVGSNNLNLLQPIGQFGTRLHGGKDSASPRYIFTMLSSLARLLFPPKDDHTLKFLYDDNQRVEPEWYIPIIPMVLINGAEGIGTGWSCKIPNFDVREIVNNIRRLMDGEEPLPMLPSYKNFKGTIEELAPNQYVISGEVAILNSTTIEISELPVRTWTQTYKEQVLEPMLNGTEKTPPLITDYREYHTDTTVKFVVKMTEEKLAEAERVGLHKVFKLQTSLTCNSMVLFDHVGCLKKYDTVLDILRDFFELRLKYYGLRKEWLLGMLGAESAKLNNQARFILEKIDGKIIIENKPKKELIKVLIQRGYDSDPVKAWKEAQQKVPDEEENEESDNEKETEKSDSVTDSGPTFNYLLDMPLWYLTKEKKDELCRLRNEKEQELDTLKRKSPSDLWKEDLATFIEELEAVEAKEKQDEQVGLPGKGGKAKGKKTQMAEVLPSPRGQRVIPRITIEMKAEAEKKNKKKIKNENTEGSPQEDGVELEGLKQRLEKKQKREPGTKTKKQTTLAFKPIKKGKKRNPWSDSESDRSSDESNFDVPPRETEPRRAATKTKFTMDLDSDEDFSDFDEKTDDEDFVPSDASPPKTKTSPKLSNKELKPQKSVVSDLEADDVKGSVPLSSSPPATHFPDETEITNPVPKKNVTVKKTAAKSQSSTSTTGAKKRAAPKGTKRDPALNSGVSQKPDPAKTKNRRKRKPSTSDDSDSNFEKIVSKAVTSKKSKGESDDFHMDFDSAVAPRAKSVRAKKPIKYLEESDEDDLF

COc1cc2c(O[C@@H]3OC[C@H](O)[C@H](O)[C@H]3O)c3c(c(-c4ccc5c(c4)OCO5)c2cc1OC)C(=O)OC3 [Acutissimalignan A]
IC50 toward P-388 cells [1]: 0.02 µg/mL (≈ 0.039 µM)

COc1cc2c(OC3OCC(OC)C(OC)C3O)c3c(c(-c4ccc5c(c4)OCO5)c2cc1OC)C(=O)OC3 (centres unmarked) [Cleistanthin A]
GI50 toward KB cells (KB cells): 5.6 nM

COc1cc2c(O[C@@H]3OC[C@H](OC(C)=O)[C@H](OC(C)=O)[C@H]3O)c3c(c(-c4ccc5c(c4)OCO5)c2cc1OC)C(=O)OC3 [Compound 1, 7-O-[(3,4-di-O-acetyl)-α-L-arabinopyranosyl]-4,5-dimethoxy-3′,4′-methylenedioxy-2,7′-cycloligna-7,7′-dieno-9,9′-lactone]
topo IIα inhibition (in words) (topo IIα): did not inhibit DNA topoisomerase IIα activity
toxicity in treated mice ([2]; 5.0-20.0 mg/kg ip once daily for 4 days, NCr nu/nu mice): No gross toxicity was observed; also recorded: no signs of toxicity
relative HT-29 cell growth in hollow fibers ([2]; 10.0, 15.0 or 20.0 mg/kg ip once daily for 4 days, compared with 5 mg/kg ip, NCr nu/nu mice): statistically significantly different
activity in in vivo hollow fiber assay ([2]; HT-29 cells implanted in NCr nu/nu mice): showed activity
cytotoxicity toward CCD-112CoN human normal colon cells (in words) [3]: noncytotoxic
caspase-3 activation in HT-29 cells (caspase-3): induced activation of caspase-3

COc1cc2c(O[C@@H]3OC[C@H](O)[C@H](O)[C@H]3O)c3c(c(-c4ccc5c(c4)OCO5)c2cc1OC)C(=O)OC3 [Compound 4, phyllanthusmin C]
cytotoxicity toward CCD-112CoN human normal colon cells (in words) [3]: noncytotoxic

COc1cc2c(O[C@@H]3O[C@H](CO)[C@@H](O)[C@H](O)[C@H]3O)c3c(c(-c4ccc5c(c4)OCO5)c2cc1OC)C(=O)OC3 [Compound 5, cleistanthin B]
cytotoxicity against HT-29 human colon cancer cells (in words) [4]: inactive

COc1cc2cc3c(c(-c4ccc5c(c4)OCO5)c2cc1OC)C(=O)CO3 [Justicidin B]
cytotoxicity toward SKW-3 cells (in words) [5]: cytotoxic

COc1cc2c(O[C@@H]3O[C@H](C)[C@@H](O)[C@H](O)[C@H]3O)c3c(c(-c4ccc5c(c4)OCO5)c2cc1OC)C(=O)OC3 [Patentiflorin A]
IC50 [6]: 4 nM
IC50 [7]: 3 nM

COc1ccc(-c2c3c(c(OC)c4cc5c(cc24)OCO5)COC3=O)cc1OC [chinensinaphthol methyl ether]
cytotoxicity (in words) [8]: did not show such activity

COc1cc2c(O[C@@H]3O[C@H](CO)[C@@H](O)[C@H](O)[C@H]3O)c3c(c(-c4ccc5c(c4)OCO5)c2cc1OC)C(=O)OC3 [cleistanthin B]
selectivity of cytotoxicity, tumor versus normal cell lines (in words) [9]: showed cytotoxicity toward human tumor cells selectively

COc1cc2c(-c3ccc4c(c3)OCO4)c3c(cc2cc1O)COC3=O [daurinol]
formation of open circular and linear DNA from topoisomerase-DNA cleavable intermediate (topoisomerase): did not induce the formation of open circular and linear DNA

COc1cc([C@@H]2c3cc4c(cc3[C@@H](O[C@@H]3O[C@@H]5CO[C@@H](C)O[C@H]5[C@H](O)[C@H]3O)[C@H]3COC(=O)[C@H]23)OCO4)cc(OC)c1O [etoposide]
caspase-3 activation in HT-29 cells (caspase-3): did not induce caspase-3 activation
cytotoxicity against HT-29 human colon cancer cells (in words) [4]: inactive
HT-29 cell apoptosis induction [10]: induced HT-29 human colon cancer cell apoptosis

COc1cc2c(OC)c3c(c(-c4ccc5c(c4)OCO5)c2cc1OC)C(=O)OC3 [justicidin A]
IC50 toward several human cancer cell lines [8]: 0.002 to 0.007 µg/mL
cytotoxicity (in words) [8]: highly cytotoxic

CC(=O)O[C@H]1C(=O)[C@@]2(C)[C@H]([C@H](OC(=O)c3ccccc3)[C@]3(O)C[C@H](OC(=O)[C@H](O)[C@@H](NC(=O)c4ccccc4)c4ccccc4)C(C)=C1C3(C)C)[C@]1(OC(C)=O)CO[C@@H]1C[C@@H]2O [paclitaxel]
IC50 ([4]; Homo sapiens, HT-29, read-out: IC50 values toward the HT-29 cells): 1 nM

Cleistanthoside A tetraacetate
IG50 values, cytotoxicity [11]: in the nanomolar range
